The values below come from ChEMBL document CHEMBL3627708, “A multifunctional, light-activated prochelator inhibits UVA-induced oxidative stress” (Bioorg Med Chem Lett, 2015).

Active and inactive are the calls of the source. The rule behind the calls is not given here.

A short description of series [1]: Metal chelating activity assessed as formation of compound-Fe3+ complex by measuring free calcein level at 10 uM irradiated with UVA for 15 secs measured after 1 hr by fluorescence-based microplate assay. Type of series: physicochemical. The procedure, abridged:
(§1)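 Calcein competition in PBS: 2 µM calcein with 2 µM (NH4)2Fe(SO4)2, forming Fe3+(calcein) in situ. Compound added at 10 µM, with or without 15 s photolysis in a photoreactor (λmax 350 nm). Calcein emission recorded 1 h after photolysis; triplicate, SD.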

Series [2] relates to ARPE-19. The series can be described thus: Cytoprotective activity in human ARPE19 cells assessed as reduction of UVA radiation-mediated cell death at 75 to 100 uM preincubated for 2 hrs followed by 40 mins UVA irradiation measured after 5 hrs by LDH release assay. The class given is functional, cell-based. In outline: (§2)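 ARPE-19 retinal pigment epithelial cells pre-treated 2 h with compound (5–100 µM range tested), then exposed to UVA for 40 min at 600 kJ/m2. Cell death read 5 h after irradiation; triplicate wells per treatment, normalized to cells treated with 2% Triton X-100.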

A short description of series [3]: Photoconversion of the compound in PBS buffer assessed as time required to show umbelliferone peak at 50 uM irradiated with UVA for 75 secs by LC-MS analysis. The class given is physicochemical. To be noted: 75 s. In outline:
(§3)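 Prochelator solutions analysed by LC-MS before and after UVA irradiation. New peaks identified by matching elution times and mass spectra to authentic umbelliferone and HAPI.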

Series [4] can be described thus: Inhibition of Fe-dependent reactive oxygen species formation at 10 to 200 uM irradiated with UVA for 15 secs measured after 1 hr by H2DCF-DA-based fluorescence assay. Type of series: functional. In outline:
(§4)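 H2DCF (20 µM) in PBS pH 7.4 with 10 µM FeCl3, 10 µM NTA, 1 mM ascorbic acid and 1 mM H2O2. Wells dosed with chelator or prochelator, the latter either irradiated (+) or not irradiated (−) with UVA. DCF fluorescence read at ex 485/em 535 nm. Background from wells with only H2DCF and buffer subtracted.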

Series [5] is described as follows: Metal chelating activity assessed as formation of compound-Fe3+ complex by measuring free calcein level at 10 uM after 1 hr by fluorescence-based microplate assay in absence of UVA irradiation. Type of series: physicochemical. The procedure, abridged:
as §1

A short description of series [6]: Inhibition of Fe-dependent reactive oxygen species formation at 200 uM after 1 hr by H2DCF-DA-based fluorescence assay in absence of UVA irradiation. Type of series: functional. The procedure, abridged:
as §4

The subject of series [7] is ARPE-19. The series can be described thus: Cytoprotective activity in human ARPE19 cells assessed as reduction of UVA radiation-mediated cell death at < 50 uM preincubated for 2 hrs followed by 40 mins UVA irradiation measured after 5 hrs by LDH release assay. The class given is functional, cell-based. The procedure, abridged: as §2
The nature of series [8]: Photoconversion of the compound in PBS buffer assessed as time required to show HAPI peak at 50 uM irradiated with UVA for 75 secs by LC-MS analysis. The class given is physicochemical. As to conditions: 75 s. The procedure, abridged:
as §3

The nature of series [9]: Inhibition of Fe-dependent reactive oxygen species formation at 10 to 100 uM after 1 hr by H2DCF-DA-based fluorescence assay in absence of UVA irradiation. The class given is functional. In outline: as §4
Series [10] in a line: Cytotoxicity against human ARPE19 cells assessed as cell viability at 75 to 100 uM after 72 hrs by Cell Titer Blue assay. Type of series: cell-based. To be noted: arpe-19, 72 h. In outline: (§5)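 ARPE-19 cells incubated with compound for 24 h or extended to 72 h, doses up to 100 µM, then assessed for cytotoxicity.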
Series [11] can be described thus: Cytotoxicity against human ARPE19 cells assessed as cell viability at <25 uM after 72 hrs by Cell Titer Blue assay. The class given is cell-based. As to conditions: arpe-19, 72 h. In outline:
as §5

Series [12] is described as follows: Cytotoxicity against human ARPE19 cells assessed as cell viability up to 100 uM after 24 hrs by Cell Titer Blue assay. As to conditions: arpe-19, 24 h. Type of series: cell-based. In outline:
as §5

Series [13] deals with ARPE-19. The series can be described thus: Cytoprotective activity in human ARPE19 cells assessed as reduction of UVA radiation-mediated cell death at 5 to 100 uM preincubated for 2 hrs followed by 40 mins UVA irradiation measured after 5 hrs by LDH release assay. The class given is functional, cell-based. In outline:
as §2

The nature of series [14]: Inhibition of Fe-dependent reactive oxygen species formation after 1 hr by H2DCF-DA-based fluorescence assay. The class given is functional. The procedure, abridged:
as §4

Series [15] is described as follows: Inhibition of Fe-dependent reactive oxygen species formation at 10 to 5000 uM after 90 mins by H2DCF-DA-based fluorescence assay. The class given is functional. The procedure, abridged:
(§6)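 H2DCF (20 µM) oxidation to DCF driven by 10 µM FeCl3, 10 µM NTA, 1 mM H2O2 and 1 mM ascorbate in PBS pH 7.4. Compound tested over a concentration range alongside trolox. Control wells hold Fe, NTA, H2O2 and ascorbate only. DCF read at ex 485/em 535 nm.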

Series [16] in a line: […] of Fe-dependent reactive oxygen species formation after 90 mins by H2DCF-DA-based fluorescence assay. The class given is physicochemical. As to conditions: 1.5 h. The procedure, abridged:
as §6

Regarding `C/C(=N\NC(=O)c1ccncc1)c1ccccc1OC(=O)/C=C/c1ccc(O)cc1O`, the Activity entry in series [1] was “Active”; in series [5], “Not Active”; in series [10], “Toxic”; in series [11], “Non-toxic”; in [12], “Non-toxic”. Besides, the outcome in the series with ARPE-19 [2] was inactive. In addition, the Time in series [3] was 8.3 min; in series [8], 11.7 min. Moreover, the inhibition result in [4] and in series [6] was “Active” throughout. Further, in the series with ARPE-19 [7], the result was Active. Besides, in series [9], the inhibition result is “inactive”.

Regarding `C/C(=N\NC(=O)c1ccncc1)c1ccccc1O`, the Activity result in [1] is on record as “Active”; in series [5], “Active”; in series [10] it was “Toxic”; in series [11], “Non-toxic”; in [12] it was “Non-toxic”. In addition, in the series with ARPE-19 [13], the outcome was Active. For the same molecule, the inhibition result in series [14] was “Dose-dependent effect”.

Take `Cc1c(C)c2c(c(C)c1O)CCC(C)(C(=O)O)O2` (stereo not drawn): the inhibition result in series [15] was “Active”.

On to `O=c1ccc2ccc(O)cc2o1` [UMBELLIFERONE], for which, in the series on ARPE-19 [13], the result was inactive. For the same molecule, the Activity entry in series [16] was “Dose-dependent effect”; in series [12] it was “Non-toxic”.
